Laboratory results published in ChEMBL document CHEMBL1124977, “Synthesis of acyclic and dehydroaspartic acid analogues of Ac-Asp-Glu-OH and their inhibition of rat brain N-acetylated alpha-linked acidic dipeptidase (NAALA dipeptidase)” (J Med Chem, 1990).
Residues, ends and D or L forms follow the SMILES beside them.

Tests used:
[1] = target: T1, Glutamate carboxypeptidase 2 (Rattus norvegicus, UniProt P70627); experiment: Concentration required for 50%inhibition of Ac-Asp-[3,4-3H]-Glu-OH hydrolysis against rat forebrain N-acetylated-alpha-linked acidic dipeptidase
T1 sequence (P70627 whole entry): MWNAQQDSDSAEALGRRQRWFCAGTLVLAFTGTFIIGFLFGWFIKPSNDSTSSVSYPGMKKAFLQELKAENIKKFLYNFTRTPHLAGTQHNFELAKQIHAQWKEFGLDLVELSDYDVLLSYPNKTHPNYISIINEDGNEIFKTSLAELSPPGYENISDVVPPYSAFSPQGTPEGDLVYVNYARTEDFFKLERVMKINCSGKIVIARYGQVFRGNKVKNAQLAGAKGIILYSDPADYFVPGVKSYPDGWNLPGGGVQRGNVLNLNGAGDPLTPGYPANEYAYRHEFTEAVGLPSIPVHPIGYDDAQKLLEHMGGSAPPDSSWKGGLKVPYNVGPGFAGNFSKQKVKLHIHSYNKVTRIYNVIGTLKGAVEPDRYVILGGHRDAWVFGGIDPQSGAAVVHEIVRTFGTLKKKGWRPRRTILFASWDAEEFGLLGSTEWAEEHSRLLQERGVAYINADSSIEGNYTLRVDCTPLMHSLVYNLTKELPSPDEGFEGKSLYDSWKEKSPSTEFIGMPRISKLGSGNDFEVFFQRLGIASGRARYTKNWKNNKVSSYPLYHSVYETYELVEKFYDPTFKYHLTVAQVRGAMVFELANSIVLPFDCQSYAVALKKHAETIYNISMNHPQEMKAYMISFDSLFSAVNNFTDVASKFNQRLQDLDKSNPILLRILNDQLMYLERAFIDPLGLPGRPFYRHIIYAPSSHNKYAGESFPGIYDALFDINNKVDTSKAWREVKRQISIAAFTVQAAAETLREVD
How it was run: (§1)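 Enzyme source: "buffy coat" synaptic membranes from Sprague-Dawley rat (45–90 days) forebrain, washed in 0.1 M Hepes pH 7.4 and stored frozen. Inhibitor was tested at about 2- and 4-fold above and below the estimated IC50. Mean of three experiments ± SEM.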

[2] = target: T1, Glutamate carboxypeptidase 2; experiment: Tested for Ac-Asp-[3,4-3H]-Glu-OH hydrolysis inhibitory activity against rat forebrain N-acetylated-alpha-linked acidic dipeptidase
How it was run: (§2)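 Ki used the same rat forebrain membrane assay (Hepes pH 7.4, NaCl, CoCl₂, radiometric ³H-Glu read-out). Substrate was 0.25, 0.5, 1.0, 2.0 and 5.0 μM. Inhibitor was tested at 0, IC50, and 2- and 4-fold above and below IC50. Lineweaver–Burk slopes were replotted against [inhibitor]. Ki equals the slope at 0 μM inhibitor divided by the replot slope. Ki was determined only when IC50 <100 μM.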

[3] = target: T1, Glutamate carboxypeptidase 2; experiment: Concentration required for 50%inhibition of Ac-Asp-[3,4-3H]-Glu-OH hydrolysis against rat forebrain N-Acetylated alpha-linked Dipeptidase (NAALA Dipeptidase); how it was run: as §1
[4] = target: T1, Glutamate carboxypeptidase 2; experiment: Tested for Ac-Asp-[3,4-3H]-Glu-OH hydrolysis inhibitory activity against rat forebrain N-Acetylated alpha-linked Dipeptidase (NAALA Dipeptidase); how it was run: as §2

SMILES | IC50 [1] | Ki [2] | IC50 [3] | Ki [4]
O=C(O)CCC(=O)N[C@@H](CCC(=O)O)C(=O)O | 2.5 µM | 0.9 µM | – | –
O=C(O)/C=C\C(=O)N[C@@H](CCC(=O)O)C(=O)O | 83 µM | 41 µM | – | –
CC(=O)N[C@@H](CC(=O)O)CC(=O)N[C@@H](CCC(=O)O)C(=O)O | 8 µM | 3.2 µM | – | –
O=C(O)/C=C/C(=O)N[C@@H](CCC(=O)O)C(=O)O | 0.8 µM | 0.4 µM | – | –
CC(=O)N[C@@H](CC(=O)O)C(=O)N[C@@H](CCC(=O)O)CC(=O)O | 200 µM | – | – | –
CC(=O)N[C@H](CC(=O)O)C(=O)N[C@@H](CCC(=O)O)C(=O)O | – | 8.5 µM | 15 µM | –
CC(=O)N[C@@H](CC(=O)O)C(=O)N[C@@H](CC(=O)O)C(=O)O (Ac-Asp-Asp-OH) | 250 µM | – | – | –
CC(=O)N[C@@H](CCC(=O)O)C(=O)N[C@@H](CC(=O)O)C(=O)O (Ac-Glu-Asp-OH) | 193 µM | – | – | –
CC(=O)N[C@@H](CCC(=O)O)C(=O)N[C@@H](CCC(=O)O)C(=O)O (Ac-Glu-Glu-OH) | – | – | 9 µM | 3.5 µM
